Measured values published in ChEMBL document CHEMBL1154598, “7-Hydroxy-benzopyran-4-one derivatives: a novel pharmacophore of peroxisome proliferator-activated receptor alpha and -gamma (PPARalpha and gamma) dual agonists” (J Med Chem, 2009).
The source made the active and inactive calls. The rule behind the calls is not given here.

Key:
[1] = target: T1, Peroxisome proliferator-activated receptor gamma (Homo sapiens) (UniProt P37231); assay: Agonist activity at human PPARgamma expressed in HEK293 cells co-transfected with PPRE assessed as beta-galactosidase signal at 25 uM after 48 hrs by reporter gene assay relative to control; format: functional, cell-based
T1 sequence (whole entry): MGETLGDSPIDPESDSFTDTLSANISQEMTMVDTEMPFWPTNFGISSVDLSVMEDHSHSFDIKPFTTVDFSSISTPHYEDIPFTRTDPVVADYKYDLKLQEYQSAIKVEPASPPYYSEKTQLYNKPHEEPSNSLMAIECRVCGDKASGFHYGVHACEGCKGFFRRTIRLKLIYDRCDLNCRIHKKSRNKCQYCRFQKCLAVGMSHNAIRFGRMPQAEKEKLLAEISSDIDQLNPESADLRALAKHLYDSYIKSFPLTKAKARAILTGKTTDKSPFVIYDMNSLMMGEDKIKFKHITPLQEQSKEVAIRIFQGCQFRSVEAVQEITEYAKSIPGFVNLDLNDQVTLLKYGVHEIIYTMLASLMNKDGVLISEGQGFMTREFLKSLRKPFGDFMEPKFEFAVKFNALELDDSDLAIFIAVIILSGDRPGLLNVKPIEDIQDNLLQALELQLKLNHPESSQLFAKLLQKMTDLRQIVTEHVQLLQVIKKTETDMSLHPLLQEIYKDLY
Outline: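 HEK293 cells were transfected with FuGENE 6 using a PPRE-luciferase reporter, pSG5-hPPARγ1 and a β-galactosidase control plasmid. After 24 h they were replated at 5 × 10⁴ cells/well, attached overnight, then treated for 48 h with 0.1% DMSO as vehicle. Luciferase was read, normalized to the β-gal signal and reported as fold activation over vehicle. Mean of two experiments in triplicate.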

[2] = target: T2, Peroxisome proliferator-activated receptor alpha (Homo sapiens) (UniProt Q07869); assay: Agonist activity at human PPARalpha expressed in HEK293 cells co-transfected with PPRE assessed as beta-galactosidase signal at 40 uM after 48 hrs by reporter gene assay relative to control; format: functional, cell-based
T2 sequence (whole entry): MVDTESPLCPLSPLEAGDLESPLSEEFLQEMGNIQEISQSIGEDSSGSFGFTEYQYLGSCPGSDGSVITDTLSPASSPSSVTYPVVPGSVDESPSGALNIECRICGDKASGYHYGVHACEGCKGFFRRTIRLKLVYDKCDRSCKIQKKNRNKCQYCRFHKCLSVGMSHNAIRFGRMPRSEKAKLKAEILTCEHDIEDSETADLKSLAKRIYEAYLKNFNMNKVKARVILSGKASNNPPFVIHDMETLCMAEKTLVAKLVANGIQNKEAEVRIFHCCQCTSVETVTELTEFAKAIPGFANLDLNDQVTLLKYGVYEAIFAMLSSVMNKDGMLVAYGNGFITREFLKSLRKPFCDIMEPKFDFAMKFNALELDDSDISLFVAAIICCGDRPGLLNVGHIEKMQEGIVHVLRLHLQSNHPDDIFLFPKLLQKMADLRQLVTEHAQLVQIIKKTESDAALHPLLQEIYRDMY
Outline: (§1)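 Human PPARα transactivation in HEK293 cells grown in DMEM/F-12 with 10% heat-inactivated FBS. Cells were transfected with FuGENE 6 using a PPRE-luciferase reporter, pBI-G-hPPARα and a β-galactosidase control plasmid. After 24 h they were replated at 5 × 10⁴ cells/well, attached overnight, then dosed for 48 h with 0.1% DMSO as vehicle. Luciferase was normalized to β-gal and expressed as fold over vehicle. Two experiments, each in triplicate.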

[3] = target: T2, Peroxisome proliferator-activated receptor alpha (Homo sapiens); assay: Agonist activity at human PPARalpha expressed in HEK293 cells co-transfected with PPRE assessed as beta-galactosidase signal at 25 uM after 48 hrs by reporter gene assay relative to control; format: functional, cell-based; outline: as §1
[4] = target: T1, Peroxisome proliferator-activated receptor gamma (Homo sapiens); assay: Agonist activity at PPARgamma expressed in mouse RAW264.7 cells assessed as beta-galactosidase signal at 10 uM by reporter gene assay relative to control; format: functional, cell-based
[5] = target: T3, Peroxisome proliferator-activated receptor gamma (Homo sapiens, UniProt P37231); assay: Agonist activity at human PPARgamma assessed as luciferase activity by transactivation assay; format: functional
T3 sequence (P37231 whole entry): T1 sequence (whole entry)
Outline: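 Transiently transfected HEK293 (PPRE-luciferase reporter plus pSG5-hPPARγ1 and β-gal control), compound exposure 48 h. EC50 is the ligand concentration giving half-maximal fold induction of β-gal-normalized luciferase, fitted by nonlinear regression. Means of three experiments.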

[6] = Cytotoxicity against HEK293 cells assessed as viable cells at 50 uM after 48 hrs by aqueous one solution cell proliferation assay relative to control; format: cell-based; details: human, read-out: Activity
Outline: (§2)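 HEK293 cells were seeded overnight, then exposed to 0–100 μM compound for 48 h at 37 °C in 5% CO₂. MTS reagent was added for a further 2 h and absorbance read at 490 nm. Viability is given as % relative to DMSO vehicle control. Two experiments, each in quadruplicate.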

[7] = target: T4, Peroxisome proliferator-activated receptor alpha (Homo sapiens, UniProt Q07869); assay: Agonist activity at human PPARalpha assessed as luciferase activity by transactivation assay; format: functional
T4 sequence (Q07869 whole entry): T2 sequence (whole entry)

[8] = Cytotoxicity against HEK293 cells assessed as viable cells at 10 uM after 48 hrs by aqueous one solution cell proliferation assay relative to control; format: cell-based; details: human, read-out: Activity; outline: as §2

## O=c1c(-c2cc(O)cc(O)c2)coc2cc(O)ccc12
[1]
  fold change (FC): 7.4

## O=c1cc(-c2ccc(O)cc2)oc2cc(O)ccc12
[2]
  fold change (FC): 2.6
[1]
  fold change (FC): 5
[3]
  fold change (FC): 1.5

## O=c1c(-c2ccc3c(c2)OCO3)coc2cc(OC3CCCCO3)ccc12 (stereo not drawn)
[1]
  fold change (FC): 9.4

## COc1cc(-c2oc3cc(O)cc(O)c3c(=O)c2O)cc(OC)c1O
[1]
  fold change (FC): 1.2

## O=c1c(-c2cccc(OCc3ccccc3)c2)coc2cc(O)ccc12
[1]
  Activity: inactive

## O=c1cc(-c2ccc(O)cc2)oc2cccc(O)c12
[2]
  fold change (FC): 3.7
[1]
  fold change (FC): 8.9
[3]
  fold change (FC): 2.4

## O=c1cc(-c2ccccc2)oc2cc(O)cc(O)c12
[2]
  fold change (FC): 5.3
[1]
  fold change (FC): 4
[4]
  fold change (FC): 5.6
[3]
  fold change (FC): 3.4

## O=c1cc(-c2ccccc2O)oc2cc(O)ccc12
[2]
  fold change (FC): 4.9
[1]
  fold change (FC): 6.8
[3]
  fold change (FC): 3.6

## O=c1c(-c2ccc(C(F)(F)F)cc2)coc2cc(O)ccc12
[1]
  fold change (FC): 4.4

## COc1cc(OC)cc(-c2coc3cc(O)ccc3c2=O)c1
[2]
  fold change (FC): 25.3
[5]
  EC50: 18.9 µM
[6]
  viability at 48 h, 50 µM: > 67%
[1]
  fold change (FC): 116
[7]
  EC50: 24.6 µM
[3]
  fold change (FC): 4.8
[8]
  viability at 48 h, 10 µM: > 80%

## CCc1cc2c(=O)c(-c3ccc4c(c3)OCO4)coc2cc1O
[1]
  fold change (FC): 12.7

## O=c1c(-c2ccc(F)cc2)coc2cc(O)ccc12
[2]
  fold change (FC): 28.7
[5]
  EC50: 15.4 µM
[6]
  viability at 48 h, 50 µM: > 67%
[1]
  fold change (FC): 148
[7]
  EC50: 33.1 µM
[3]
  fold change (FC): 8.6

## COc1ccccc1-c1coc2cc(O)ccc2c1=O
[1]
  fold change (FC): 1.6

## O=c1c(O)c(-c2ccc(O)cc2)oc2cc(O)cc(O)c12
[2]
  fold change (FC): 2.6
[1]
  fold change (FC): 3.5
[4]
  fold change (FC): 7.6
[3]
  fold change (FC): 1.8

## COc1cc(-c2cc(=O)c3c(O)cc(O)cc3o2)ccc1O
[2]
  fold change (FC): 1.3
[1]
  fold change (FC): 2.2
[3]
  fold change (FC): 1.1

## COc1ccc(/C=C/C(=O)c2ccc(O)cc2O)cc1
[1]
  fold change (FC): 2.6

## O=c1c(-c2ccc(O)cc2)coc2cc(O)ccc12
[2]
  fold change (FC): 13.4
[1]
  fold change (FC): 9.6
[3]
  fold change (FC): 6.2

## Oc1ccc(-c2n[nH]cc2-c2ccc3c(c2)OCO3)c(O)c1
[1]
  Activity: inactive

## COc1ccc2c(=O)c(-c3ccc4c(c3)OCO4)coc2c1
[2]
  fold change (FC): 2.4
[1]
  fold change (FC): 25.2
[3]
  fold change (FC): 2.2

## O=c1cc(-c2ccc(O)cc2)oc2ccc(O)cc12
[2]
  fold change (FC): 3.5
[1]
  fold change (FC): 5
[3]
  fold change (FC): 2.6

## COc1cc(-c2coc3cc(O)ccc3c2=O)cc(OC)c1OC
[1]
  Activity: inactive

## COc1c(F)cc(F)cc1-c1coc2cc(O)ccc2c1=O
[1]
  fold change (FC): 7.5

## O=c1c(O)c(-c2ccc(O)c(O)c2)oc2cc(O)cc(O)c12
[1]
  fold change (FC): 1.3

## O=c1cc(-c2ccc(O)c(O)c2)oc2ccccc12
[2]
  fold change (FC): 7.7
[1]
  fold change (FC): 5
[3]
  fold change (FC): 2.8

## O=c1c(-c2ccc(Cl)cc2)coc2cc(O)ccc12
[1]
  fold change (FC): 2.6

## O=C(/C=C/c1ccc(O)cc1)c1ccc(O)cc1O
[1]
  fold change (FC): 1.3

## COc1ccc(-c2oc3cc(O)ccc3c(=O)c2O)cc1OC
[1]
  fold change (FC): 2.4

## O=c1cc(-c2ccc(O)cc2)oc2cc(O)cc(O)c12
[2]
  fold change (FC): 2.3
[1]
  fold change (FC): 5.4
[4]
  fold change (FC): 8.13
[3]
  fold change (FC): 2

## COc1cc(-c2coc3cc(OC4CCCCO4)ccc3c2=O)cc(OC)c1OC (stereo not drawn)
[1]
  fold change (FC): 2.3

## O=c1c(-c2ccc3c(c2)OCCO3)coc2cc(OC3CCCCO3)ccc12 (stereo not drawn)
[2]
  fold change (FC): 3.3
[1]
  fold change (FC): 2
[3]
  fold change (FC): 2.5
